# Assay results collected from several papers.
# Lines come from different studies, so protocols differ.
# Mode: agonist
# GPR84: G-protein coupled receptor 84 (GPR84, Homo sapiens, UniProt Q9NQS5)
# Peroxisome proliferator-activated receptor alpha: Peroxisome proliferator-activated receptor alpha (Rattus norvegicus, UniProt P37230)
SMILES,target,effect on,technique,EC50 [nM]
CC(C)(C)c1ccc(CCNc2cc(=O)[nH]c(=O)[nH]2)cc1,GPR84,cAMP,,43.7
CC(C)C[C@H](NC(=O)[C@H](Cc1ccccc1)NC(=O)[C@@H](N)Cc1ccc(O)cc1)C(=O)N[C@@H](Cc1ccccc1)C(=O)N[C@@H](CCCNC(=N)N)C(=O)N1CCC[C@H]1C(=O)N[C@@H](CCCNC(=N)N)C(=O)N[C@@H](CC(N)=O)C(N)=O,"Neuromedin-U receptor 2 (Mus musculus, UniProt Q8BZ39)",β-arrestin recruitment,,8.32
C[C@H](NC(=O)Cc1ccccc1)C(=O)N[C@H](Cc1c[nH]c2ccccc12)C(=O)NCCc1ccccc1,"Bombesin receptor subtype-3 (Brs3, Rattus norvegicus, UniProt Q8K418)",calcium signal,fluorescence,110
Cc1cccc(Nc2cc(Cl)nc(SCC(=O)O)n2)c1C,Peroxisome proliferator-activated receptor alpha,reporter gene,luciferase,9500
CCCCCCCCCCNc1cc(O)nc(O)n1,GPR84,cAMP,,20.9
NCCCC[C@H](NC(=O)[C@@H]1CCCN1C(=O)[C@@H]1CSSC[C@H](NC(=O)CNC(=O)CNC(=O)CN)C(=O)N[C@@H](Cc2ccc(O)cc2)C(=O)N[C@@H](Cc2ccccc2)C(=O)N[C@@H](CCC(N)=O)C(=O)N[C@@H](CC(N)=O)C(=O)N1)C(=O)NCC(N)=O,"Vasopressin V2 receptor (AVPR2, Homo sapiens, UniProt P30518)",cAMP,TR-FRET,28
CCCC[C@H](NC(=O)[C@H](CO)NC(=O)[C@H](Cc1ccc(O)cc1)NC(=O)[C@H](CO)NC(C)=O)C(=O)N[C@@H](CCC(=O)O)C(=O)N[C@@H](Cc1c[nH]cn1)C(=O)N[C@@H](C)C(=O)N[C@@H](CCCNC(=N)N)C(=O)N[C@@H](Cc1c[nH]c2ccccc12)C(=O)NCC(=O)N[C@@H](CCCCN)C(=O)N1CCC[C@H]1C(=O)N[C@H](C(=O)NCC(=O)N[C@@H](CCCCN)C(=O)N[C@@H](CCCCN)C(=O)N[C@@H](CCCNC(=N)N)C(N)=O)C(C)C,"Melanocyte-stimulating hormone receptor (MC1R, Homo sapiens, UniProt Q01726)",cAMP,,7.8
CC(C)c1nc2cc(OCCCCN3CCN(c4cccc5c4OCCN5)CC3)ccc2s1,"D(2) dopamine receptor (DRD2, Homo sapiens, UniProt P14416)",cAMP,luciferase,2.8
O=c1[nH]c(NCCc2ccc(Br)cc2)c(Br)c(=O)[nH]1,GPR84,cAMP,,372
CC(C)(Oc1ccc(C(=O)c2ccc(Cl)cc2)cc1)C(=O)O,Peroxisome proliferator-activated receptor alpha,reporter gene,luciferase,194000
CC(=O)N[C@H]1CSSC[C@@H](C(=O)N[C@@H](Cc2c[nH]c3ccccc23)C(N)=O)NC(=O)[C@@H](Cc2ccccc2)NC(=O)[C@H](CCCNC(=N)N)NC1=O,"Melanocortin receptor 3 (MC3R, Homo sapiens, UniProt P41968)",cAMP,,2400
